Assay results reported in ChEMBL document CHEMBL1131877, “Structure-activity relationship of short-chain sphingoid bases as inhibitors of sphingosine kinase” (Bioorg Med Chem Lett, 1999).

tested on: HEK293; test: Inhibitory activity against sphingosine kinase expressed in HEK293 cells at 10 uM; assay type: cell-based; conditions: Homo sapiens
Procedure, shortened: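 Sphingosine kinase from cytosolic fractions of HEK 293 cells transfected to overexpress the enzyme (0.125 μg). Substrate D-erythro-sphingosine 10 μM in Triton X-100 (0.25% final), with [³²P]ATP (10 μCi, 1 mM) and MgCl₂ 10 mM. Analogues tested at 10 μM. After 10 min at 37 °C, sphingosine-1-phosphate formation measured. Activity given as % of vehicle-only control; means ± S.D.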

Compared with CCCCCCC/C=C/[C@@H](O)[C@@H](N)CO, CCCCCCC/C=C/[C@H](O)[C@@H](N)CO is higher in inhibition: 69% for the first, 70% for the second.

Going from N[C@@H](CO)[C@@H](O)/C=C/c1ccccc1 to N[C@@H](CO)[C@H](O)/C=C/c1ccccc1, the inhibition falls from 79% to 77%.

Compared with N[C@@H](CO)[C@@H](F)CCc1ccccc1, N[C@@H](CO)[C@H](O)CCc1ccccc1 is lower in inhibition: 62% for the first, 59% for the second.

First: CCCCCCCCC[C@H](O)[C@@H](N)CO
Second: CCCCCCCCC[C@@H](O)[C@@H](N)CO
The inhibition of the first is higher: 50% for the first, 48% for the second.

Compared with CCCCCCCCC[C@H](F)[C@@H](N)CO, CCCCCCC/C=C/[C@H](F)[C@@H](N)CO is higher in inhibition: 68% for the first, 82% for the second.

First: CCCCCCCCCCCCC/C=C/[C@@H](O)[C@H](CO)N(C)C
Second: CCCCCCCC(F)/C=C/[C@@H](N)CO (stereo partly drawn)
The inhibition of the first is lower: 47% for the first, 80% for the second.

With N[C@@H](CO)[C@@H](O)CCc1ccccc1 the inhibition was 72%.
